The values below come from ChEMBL document CHEMBL2417419, “Synthesis and quantitative structure-activity relationship of imidazotetrazine prodrugs with activity independent of O6-methylguanine-DNA-methyltransferase, DNA mismatch repair, and p53” (J Med Chem, 2013).

Activity calls are given as the source filed them. The calls are words filed in the database; no cut-off is given here.

The test system of series [1] is HCT-116. As to the kind of experiment: Ratio of IC50 for human HCT116 cells expressing p53 to IC50 for p53-deficient human HCT116 cells. The class given is functional.
Series [2] relates to HCT-116. As to the kind of experiment: Chemosensitization of p53-deficient human HCT116 cells after 5 days by MTT assay. Type of series: functional, cell-based. The conditions noted are these: HCT-116, 120 h. In a few lines:
(§1)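 Cells were seeded at 1×10^3 per well and incubated overnight (37 °C, 5% CO2) to attach, then given fresh medium with compound at 0 (control) to 250 µM. Compounds were dissolved in DMSO, final DMSO <0.1% v/v, with no PaTrin2. MTT survival was measured after 5 days at 37 °C. Isogenic HCT116 p53+/+ and p53−/− pair used.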

Series [3] relates to HCT-116. As to the kind of experiment: Chemosensitization of human HCT116 cells expressing p53 after 5 days by MTT assay. The class given is functional, cell-based. The conditions noted are these: HCT-116, 120 h. In a few lines: as §1
Series [4] relates to SNB-19. As to the kind of experiment: Chemosensitization of human SNB19 cells expressing MGMT after 5 days by MTT assay. Conditions: SNB-19, 120 h, in the assay text read “Cyquant assay” for “MTT assay”. The class given is functional, cell-based.
For series [5], the system named is SNB-19. Put plainly: Chemosensitization of MGMT-deficient human SNB19 cells after 5 days by MTT assay. The class given is functional, cell-based. Conditions: SNB-19, 120 h, in the assay text read “Cyquant assay” for “MTT assay”.
For series [6], the system named is A2058. As to the kind of experiment: Chemosensitization of human A2058 cells after 5 days by MTT assay. The class given is functional, cell-based. Conditions: A2058, 120 h, in the assay text read “Cyquant assay” for “MTT assay”.
The subject of series [7] is A2780. Put plainly: Ratio of IC50 for human A2780 cells to IC50 for human A2780 cells in presence of MGMT inactivator PaTrin2. The class given is functional.
The test system of series [8] is A2780. As to the kind of experiment: Ratio of IC50 for MMR-deficient human A2780/CP70 cells to IC50 for human A2780 cells in presence of MGMT inactivator PaTrin2. Type of series: functional.
Series [9] concerns A2780/CP70. As to the kind of experiment: (§2) Chemoseinsitizatioin of MMR-deficieint humain A2780/CP70 cells after 5 days by MTT assay in preseince of MGMT iinactivator PaTriin2. Conditions: Homo sapiens. The class given is functional, cell-based. A digest of the protocol: (§3)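 Cells plated at 1×10^3 per well and left overnight at 37 °C in 5% CO2 to adhere. Medium was then replaced with fresh medium holding compound (0 controls to 250 µM; DMSO stock, final DMSO <0.1% v/v) plus 10 µM PaTrin2 to inactivate MGMT. Survival was read by MTT after 5 days at 37 °C.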

Series [10] relates to A2780/CP70. As to the kind of experiment: (§4) Chemosensitization of MMR-deficient human A2780/CP70 cells after 5 days by MTT assay. The class given is functional, cell-based.
Series [11] concerns A2780. As to the kind of experiment: Chemosensitization of human A2780 cells after 5 days by MTT assay. The class given is functional, cell-based. Conditions: A2780, 120 h.
Series [12] deals with A2058. As to the kind of experiment: Ratio of temozolomide IC50 to compound IC50 for human A2058 cells. The class given is functional.
Series [13] can be described thus: as §2. Conditions: Homo sapiens, A2780/CP70, 120 h. The class given is functional, cell-based. In a few lines:
as §3

For series [14], the system named is A2780. As to the kind of experiment: Chemosensitization of human A2780 cells after 5 days by MTT assay in presence of MGMT inactivator PaTrin2. The class given is functional, cell-based. Conditions: A2780, 120 h. A digest of the protocol: as §3
Series [15] can be described thus: as §4. The class given is functional, cell-based. Conditions: A2780/CP70, 120 h.
The nature of series [16]: Half life of the compound at pH 7.4. Type of series: physicochemical.

On to `NC(=O)c1ncn2c(=O)n(CCNc3ccc(Cl)cc3)nnc12`, for which the “Ratio IC50” value in series [1] is 1.4; in series [7], 1.1; in series [8], 2.8. For the same compound, the half-maximal inhibitory concentration (IC50) in series [2] was 9.5 µM; in series [3] it was 13.2 µM; in series [4] it was more than 100 µM; in series [5], 77 µM; in [6], more than 100 µM; in series [11], 22 µM. Further, the outcome in series [9] and in [10] was Active.
Turning to `NC(=O)c1ncn2c(=O)n(CCN(CCn3nnc4c(C(N)=O)ncn4c3=O)c3ccc(F)cc3)nnc12`, the “Ratio IC50” value is 10 in series [12], 1.6 in series [1], 0.5 in series [7] and 5 in [8]. For the same compound, the IC50 is 17 µM in [2]; 28 µM in series [3]; 12 µM in series [4]; 11 µM in [5]; 5.5 µM in series [6]; 1 µM in series [11]. Further, the result in series [9] and in series [10] was Active.
Regarding `NC(=O)c1ncn2c(=O)n(CCCl)nnc12` [MITOZOLOMIDE], in series [1], the “Ratio IC50” value came out at 3.4. Besides, the half-inhibitory concentration (IC50) in series [2] turned out to be 17.9 µM; in [3], 60 µM.
On to `CN(CCn1nnc2c(C(N)=O)ncn2c1=O)c1ccc(F)cc1`, for which the “Ratio IC50” value in [7] amounted to 1.1; in series [8] it was 2.8. Further, the outcome in series [9] and in [10] was Active. The concentration for half-maximal inhibition (IC50) in series [11] was determined as 22 µM.
On to `COc1ccc(N(C)CCn2nnc3c(C(N)=O)ncn3c2=O)c([N+](=O)[O-])c1`, for which the figures for the “Ratio IC50” value in series [7] and in series [8] were 1.1 and 2.8, respectively. Besides, the result in series [9] and in series [10] was Active. In addition, in series [11], the half-maximal inhibitory concentration (IC50) was found to be 22 µM.
`CN(CCn1nnc2c(C(N)=O)ncn2c1=O)c1ccccc1`: the “Ratio IC50” value in series [7] worked out at 1.1; in series [8], 2.8. Besides, the result in series [9] and in series [10] was Active. The IC50 in series [11] was 22 µM.
On to `CC(C)(C)OC(=O)N(CCn1nnc2c(C(N)=O)ncn2c1=O)c1ccc(Cl)cc1`, for which the “Ratio IC50” value in [7] came out at 1.1; in [8] it was 2.8. Further, the outcome in series [9] and in [10] was Active. For the same compound, the half-inhibitory concentration (IC50) in series [11] worked out at 22 µM.
For the compound `COc1ccc(N(CCn2nnc3c(C(N)=O)ncn3c2=O)CCn2nnc3c(C(N)=O)ncn3c2=O)c([N+](=O)[O-])c1`, the “Ratio IC50” value is listed as 0.5 in series [7] and 5 in series [8]. In addition, the result in series [9] and in series [10] was Active. Besides, the IC50 in series [11] came out at 1 µM.
For `Cn1nnc2c(C(N)=O)ncn2c1=O` [TEMOZOLOMIDE], the IC50 in [4] is more than 250 µM; in series [5] it was 37 µM; in series [6] it was 35.5 µM; in series [13], 231 µM; in series [14], 8.5 µM; in series [15], more than 250 µM. Besides, the IC50 in series [11] is more than 250 µM. Moreover, the “Ratio IC50” value in series [7] is more than 30; in series [8], more than 27. The half-life in series [16] was 74.4 min.
In the case of `COc1ccc(N(CCn2nnc3c(C(N)=O)ncn3c2=O)CCn2nnc3c(C(N)=O)ncn3c2=O)cc1`, the “Ratio IC50” value in series [12] was determined as 10; in series [1], 0.8; in series [7], 0.5; in series [8] it was 5. Further, the IC50 amounted to 9.9 µM in series [2]; 7.6 µM in [3]; 7 µM in series [4]; 6.6 µM in [5]; 2.5 µM in [6]; 1 µM in [11]. Also, the result in series [9] and in series [10] was Active.
With `Cc1ccc(N(C)CCn2nnc3c(C(N)=O)ncn3c2=O)cc1[N+](=O)[O-]`, the “Ratio IC50” value in series [7] stood at 1.1; in series [8], 2.8. Also, the result in series [9] and in [10] was Active. Also, the 50% inhibitory concentration (IC50) in series [11] came out at 22 µM.
`CN(CCn1nnc2c(C(N)=O)ncn2c1=O)c1ccc([N+](=O)[O-])cc1`: the “Ratio IC50” value in series [7] was 1.1; in [8] it was 2.8. The outcome in [9] and in series [10] was Active. For the same compound, the IC50 in series [11] came out at 22 µM.
In the case of `CN(CCn1nnc2c(C(N)=O)ncn2c1=O)c1ccc(Cl)cc1`, the “Ratio IC50” value in [1] was found to be 1.5; in series [7], 1.1; in series [8] it was 2.8. For the same compound, the IC50 in series [2] stood at 35.8 µM; in series [3], 55 µM; in series [11] it was 22 µM. Moreover, the outcome in series [9] and in series [10] was Active.
For `Cc1ccc(N(CCn2nnc3c(C(N)=O)ncn3c2=O)CCn2nnc3c(C(N)=O)ncn3c2=O)cc1`, the “Ratio IC50” value in [1] stood at 1.4; in [7] it was 0.5; in [8] it was 5. The concentration for half-maximal inhibition (IC50) in series [2] amounted to 4.4 µM; in series [3], 6.2 µM; in series [11], 1 µM. The outcome in [9] and in series [10] was Active.
With `NC(=O)c1ncn2c(=O)n(CCN(CCn3nnc4c(C(N)=O)ncn4c3=O)c3ccccc3)nnc12`, the results for the “Ratio IC50” value in series [1], in series [7] and in series [8] were 1.1, 0.5 and 5, respectively. Besides, the half-maximal inhibitory concentration (IC50) in [2] stood at 4.8 µM; in series [3], 5.5 µM; in [11], 1 µM. For the same compound, the result in series [9] and in series [10] was Active.
As to `NC(=O)c1ncn2c(=O)n(CCN(CCn3nnc4c(C(N)=O)ncn4c3=O)c3ccc(Cl)cc3)nnc12`, the “Ratio IC50” value in series [7] stood at 0.5; in series [8] it was 5. Also, the result in [9] and in series [10] was Active. In addition, in [11], the concentration for half-maximal inhibition (IC50) was 1 µM.
`Cc1ccc(N(C)CCn2nnc3c(C(N)=O)ncn3c2=O)cc1`: the figures for the “Ratio IC50” value in [7] and in series [8] were 1.1 and 2.8, respectively. For the same compound, the result in series [9] and in series [10] was Active. Further, the IC50 in [11] was determined as 22 µM.
